Source: ChEMBL document CHEMBL1139377, “Induced association of mu opioid (MOP) and type 2 cholecystokinin (CCK2) receptors by novel bivalent ligands” (J Med Chem, 2009)

Tests used:
[1] = molecular target: T1, Gastrin/cholecystokinin type B receptor (Homo sapiens) (UniProt P32239); experiment: Binding affinity to CCK2R-MOPR coexpressed in CHO cells assessed per mg of protein by [125I] CCK-26-33 displacement assay; assay type: cell-based
T1 sequence (whole entry): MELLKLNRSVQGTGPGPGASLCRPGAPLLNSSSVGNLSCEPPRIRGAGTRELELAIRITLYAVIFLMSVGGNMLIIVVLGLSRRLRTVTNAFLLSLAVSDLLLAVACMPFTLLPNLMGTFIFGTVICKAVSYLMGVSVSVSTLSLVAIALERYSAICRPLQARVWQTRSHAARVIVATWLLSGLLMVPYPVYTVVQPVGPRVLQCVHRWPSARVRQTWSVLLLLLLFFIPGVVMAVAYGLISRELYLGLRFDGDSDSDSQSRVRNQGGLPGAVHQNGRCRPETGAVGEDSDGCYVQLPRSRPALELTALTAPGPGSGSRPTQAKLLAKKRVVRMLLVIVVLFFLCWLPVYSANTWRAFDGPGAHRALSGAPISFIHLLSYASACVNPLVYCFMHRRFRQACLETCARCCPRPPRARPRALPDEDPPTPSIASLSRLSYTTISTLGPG
Summary of the method: (§1)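 Membranes came from CHO-K1 cells stably expressing CCK2 receptor alone or with MOP receptor. They were incubated with 125I-D-Tyr-Gly-[(Nle28,31)CCK-26-33] (1-5 pM) plus increasing unlabeled ligand for 90 min at room temperature in KRH, pH 7.4, with 0.2% BSA and soybean trypsin inhibitor. Nonspecific binding was set with 1 μM CCK. Bound ligand was filtered and gamma counted; Ki and Bmax (pmol/mg protein) were taken from LIGAND analysis. Mean±S.E.M., 3-5 experiments.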

[2] = molecular target: T2, Gastrin/cholecystokinin type B receptor (Homo sapiens, UniProt P32239); experiment: Displacement of [125I]CCK-26-33 from CCK2 receptor expressed in CHO cells; assay type: cell-based
T2 sequence (P32239 whole entry): T1 sequence (whole entry)
Summary of the method: (§2)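 CHO-K1 cell lines stably expressing CCK2 receptor alone or with MOP receptor; receptor-enriched membranes from density gradient centrifugation. (1-5 pM) and increasing concentrations of unlabeled ligand, 90 min, room temperature, KRH pH 7.4 with 0.2% BSA and soybean trypsin inhibitor. Filtration, gamma counting; nonsaturable binding with 1 μM CCK. Ki from LIGAND analysis; 3-5 independent experiments.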

Mus musculus [3] = experiment: Antinociceptive activity in icv dosed ICR mouse after 24 hrs by tail flick assay; assay type: functional
Summary of the method: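 24 h tolerance in male ICR mice: the day-1 ED80 i.c.v. dose (5 μL, under 1% DMSO) was given again 24 h later to the same mouse, after confirming antinociception had returned to baseline. Radiant-heat tail flick was read at peak time (10-20 min) and expressed as %MPE.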

[4] = molecular target: T2, Gastrin/cholecystokinin type B receptor; experiment: Activity at CCK2R-MOPR coexpressed in CHO cells co-transfected with delta-6-Galphaqi4-myr assessed as intracellular calcium release by FLIPR; assay type: functional, cell-based
Summary of the method: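 CHO cells stably expressing CCK2R were grown to 90% confluence, then transiently co-transfected by lipofectamine with MOPR and chimeric Gqi4-myr constructs. After 24 h they were seeded into 96-well plates and used the next day. Ca2+ mobilization was read with a FLIPR calcium kit on a FlexStation3, giving EC50 (nM); number of runs in parentheses.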

Mu-type opioid receptor [5] = molecular target: T3, Mu-type opioid receptor (Homo sapiens, UniProt P35372); experiment: Displacement of [3H]DAMGO from mu opioid receptor expressed in CHO cells; assay type: cell-based
Summary of the method: (§3)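 Membranes came from CHO cells stably expressing MOP receptor alone or with CCK2 receptor. They were incubated with [3H]DAMGO (0.4 nM) plus increasing unlabeled ligand for 2 h at room temperature in KRH, pH 7.4, with 0.2% BSA and soybean trypsin inhibitor. Nonspecific binding was set with 1 μM DAMGO. Samples were filtered on PEI-soaked GF/C and scintillation counted; Ki and Bmax (pmol/mg protein) came from LIGAND analysis. Mean±S.E.M., 3-5 experiments.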

[6] = molecular target: T2, Gastrin/cholecystokinin type B receptor; experiment: Displacement of [125I]CCK-26-33 from CCK2R-MOPR coexpressed in CHO cells; assay type: cell-based; summary of the method: as §2
Mus musculus [7] = experiment: Antinociceptive activity in icv dosed ICR mouse by tail flick assay; assay type: functional
Summary of the method: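 Male ICR mice (17-25 g) received i.c.v. injections (5 μL, under 1% DMSO) while conscious. Radiant-heat tail flick was measured at peak time from a 10-60 min time course, expressed as %MPE. At least three groups of 8-10 mice per dose-response, each mouse used once. ED50 (pmol/mouse) with 95% CI came from nonlinear regression.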

[8] = molecular target: T1, Gastrin/cholecystokinin type B receptor (Homo sapiens); experiment: Binding affinity to CCK2 receptor expressed in CHO cells assessed per mg of protein; assay type: cell-based; summary of the method: as §1
Mu-type opioid receptor [9] = molecular target: T3, Mu-type opioid receptor; experiment: Binding affinity to mu opioid receptor expressed in CHO cells assessed per mg of protein; assay type: cell-based; summary of the method: as §3

T3 sequence (P35372 whole entry): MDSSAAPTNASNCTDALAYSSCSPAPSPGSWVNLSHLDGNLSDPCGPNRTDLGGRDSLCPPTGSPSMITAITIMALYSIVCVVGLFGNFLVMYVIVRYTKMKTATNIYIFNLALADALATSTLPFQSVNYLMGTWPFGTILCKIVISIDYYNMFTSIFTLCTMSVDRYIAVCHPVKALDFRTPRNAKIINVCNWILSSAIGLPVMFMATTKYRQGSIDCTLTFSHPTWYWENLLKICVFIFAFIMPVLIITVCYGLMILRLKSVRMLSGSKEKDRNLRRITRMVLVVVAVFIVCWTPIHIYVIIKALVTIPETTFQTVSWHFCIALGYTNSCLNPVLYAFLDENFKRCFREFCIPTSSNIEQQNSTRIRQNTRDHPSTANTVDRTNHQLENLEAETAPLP

CN1C(=O)[C@H](NC(=O)Nc2cccc(OCCNC(=O)COCC(=O)NCCNC(=O)COCC(=O)N[C@H]3CC[C@@]4(O)[C@H]5Cc6cc(O)cc7c6[C@@]4(CCN5C)[C@H]3O7)c2)N=C(c2ccccc2)c2ccccc21
Bmax [1]: 12.4 pmol | Ki [2]: 71 nM | ED50 (Mus musculus [3]): 71.29 pmol | EC50 [4]: 119 nM | Ki (Mu-type opioid receptor [5]; read-out: Ki): 5.7 nM | Ki [6]: 33 nM | ED50 (Mus musculus [7]): 390 pmol | Bmax [8]: 10.3 pmol | Bmax (Mu-type opioid receptor [9]): 7.7 pmol

Cc1cccc(NC(=O)N[C@@H]2N=C(c3ccccc3)c3ccccc3N(C)C2=O)c1
Bmax [1]: 9.1 pmol | Bmax [8]: 14.4 pmol

CNC(=O)COCC(=O)NCCCCCCNC(=O)COCC(=O)NCCOc1cccc(NC(=O)N[C@@H]2N=C(c3ccccc3)c3ccccc3N(C)C2=O)c1
Bmax [1]: 9.5 pmol | EC50 [4]: < 10000 nM | Bmax [8]: 16 pmol

C[C@@H](NC(=O)[C@@H](N)Cc1ccc(O)cc1)C(=O)NCC(=O)N(C)[C@@H](Cc1ccccc1)C(=O)NCCO [DAMGO]
EC50 [4]: 2.66 nM | Bmax (Mu-type opioid receptor [9]): 9.2 pmol

CN1C(=O)[C@H](NC(=O)Nc2cccc(OCCNC(=O)COCC(=O)NCCCCCCNC(=O)COCC(=O)N[C@H]3CC[C@@]4(O)[C@H]5Cc6cc(O)cc7c6[C@@]4(CCN5C)[C@H]3O7)c2)N=C(c2ccccc2)c2ccccc21
Bmax [1]: 10.9 pmol | Ki [2]: 260 nM | ED50 (Mus musculus [3]): 64.33 pmol | Ki (Mu-type opioid receptor [5]; read-out: Ki): 29.4 nM | Ki [6]: 77 nM | ED50 (Mus musculus [7]): 2020 pmol | Bmax [8]: 18.5 pmol | Bmax (Mu-type opioid receptor [9]): 7.4 pmol

CN1C(=O)[C@H](NC(=O)Nc2cccc(OCCNC(=O)COCC(=O)NNC(=O)COCC(=O)N[C@H]3CC[C@@]4(O)[C@H]5Cc6cc(O)cc7c6[C@@]4(CCN5C)[C@H]3O7)c2)N=C(c2ccccc2)c2ccccc21
Bmax [1]: 9.5 pmol | Ki [2]: 356 nM | ED50 (Mus musculus [3]): 84.45 pmol | Ki (Mu-type opioid receptor [5]; read-out: Ki): 8.3 nM | Ki [6]: 57 nM | ED50 (Mus musculus [7]): 47.41 pmol | Bmax [8]: 16 pmol | Bmax (Mu-type opioid receptor [9]): 9.8 pmol

CN1C(=O)[C@H](NC(=O)Nc2cccc(OCCNC(=O)COCC(=O)N[C@H]3CC[C@@]4(O)[C@H]5Cc6cc(O)cc7c6[C@@]4(CCN5C)[C@H]3O7)c2)N=C(c2ccccc2)c2ccccc21
Bmax [1]: 9.3 pmol | Ki [2]: 223 nM | ED50 (Mus musculus [3]): 57.31 pmol | Ki (Mu-type opioid receptor [5]; read-out: Ki): 24.1 nM | Ki [6]: 210 nM | ED50 (Mus musculus [7]): 3036 pmol | Bmax [8]: 14 pmol | Bmax (Mu-type opioid receptor [9]): 12.4 pmol

CNC(=O)COCC(=O)NCCCCNC(=O)COCC(=O)N[C@H]1CC[C@@]2(O)[C@H]3Cc4cc(O)cc5c4[C@@]2(CCN3C)[C@H]1O5
ED50 (Mus musculus [3]): 40.74 pmol | EC50 [4]: 572 nM | Ki (Mu-type opioid receptor [5]; cho): 29.8 | ED50 (Mus musculus [7]): 51.93 pmol | Bmax (Mu-type opioid receptor [9]): 9.3 pmol
